Tests used:
Rattus norvegicus [1] = species on record: Rattus norvegicus; assay: In vitro inhibition of Leukotriene B4 (LTB4) production in glycogen-induced peritoneal cells of rat; type: functional, cell-based
How it was run: (§1)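 Glycogen-elicited rat peritoneal leukocytes in Ca²⁺/Mg²⁺-free HBSS (5 × 10⁶ cells/mL; 5 × 10⁵ cells per aliquot). Cells were preincubated 5 min at 37 °C with compound or vehicle (0.1% DMSO/0.1% BSA), then stimulated with A23187 (4 µM, 10 min, 37 °C). The reaction was stopped with BW755C (100 µM). Supernatant LTB₄, TXB₂ and PGE₂ were measured by RIA. Points were run in duplicate; IC₅₀ by probit.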

Rattus norvegicus [2] = species on record: Rattus norvegicus; assay: In vitro inhibition of Thromboxane B2 (TXB2) production in glycogen-induced peritoneal cells of rat; type: functional, cell-based; how it was run: as §1
Rattus norvegicus [3] = species on record: Rattus norvegicus; assay: Compound was evaluated in Vitro in glycogen induced peritoneal cells of rats(GPEC) for the inhibition of Prostaglandin E2 (PGE2) production at 0.1-10 uM; type: functional, cell-based; how it was run: as §1
Rattus norvegicus [4] = species on record: Rattus norvegicus; assay: Compound was evaluated in Vitro in glycogen induced peritoneal cells of rats(GPEC) for the inhibition of Prostaglandin E2 (PGE2) production at 0.1-100 uM; type: functional, cell-based; how it was run: as §1
Homo sapiens [5] = species on record: Homo sapiens; assay: Inhibitory activity of the compound against Thromboxane TXB2 production in human whole blood; type: functional
How it was run: (§2)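 Fresh heparinized (10 U/mL) human volunteer blood, 0.4 mL aliquots. Blood was preincubated 5 min at 37 °C with compound or vehicle (0.1% DMSO/0.1% BSA), then challenged with A23187 (40 µM, 20 min, 37 °C). Plasma LTB₄ and TXB₂ were measured by RIA. Duplicate points; IC₅₀ by probit.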

Homo sapiens [6] = species on record: Homo sapiens; assay: Inhibitory activity of the compound against leukotriene (LT) B4 production in human whole blood; type: functional; how it was run: as §2
Rattus norvegicus [7] = species on record: Rattus norvegicus; assay: Compound was evaluated in Vitro in glycogen induced peritoneal cells of rats(GPEC) for the inhibition of Prostaglandin E2 (PGE2) production at 0.1-1 uM; type: functional, cell-based; how it was run: as §1
Homo sapiens [8] = species on record: Homo sapiens; assay: In vitro inhibition of LTB4 production in human whole blood; type: functional; how it was run: as §2
Homo sapiens [9] = species on record: Homo sapiens; assay: In vitro inhibition of LTB4 production in human neutrophils; type: functional
How it was run: (§3)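 Human blood neutrophils were isolated by dextran sedimentation and Percoll gradient and held in Ca²⁺/Mg²⁺-free HBSS (1 × 10⁶ cells/mL). Cells were preincubated 5 min at 37 °C with compound or vehicle (0.1% DMSO/0.1% BSA), then stimulated with A23187 (4 µM, 10 min). Supernatant LTB₄ was measured by RIA. Duplicate points; IC₅₀ by probit.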

Rattus norvegicus [10] = species on record: Rattus norvegicus; assay: Compound was evaluated in Vitro in glycogen induced peritoneal cells of rats(GPEC) for the inhibition of Leukotriene B4 (LTB4) production; type: functional, cell-based; how it was run: as §1
[11] = in vitro activities of TXB2 in human platelets; type: functional
How it was run: (§4)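 Washed human platelets in Tris-HCl-saline, pH 7.4, with 10 µM indomethacin (3 × 10⁸ cells/mL). Platelets were preincubated 5 min at 25 °C with compound or vehicle, then given PGH₂ (1 µg/mL, 3 min, 25 °C). The reaction was stopped with citrate/ethanol. Supernatant TXB₂ was measured by RIA. Duplicate points; IC₅₀ by probit.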

[12] = in vitro activities of TXB2 in human whole blood; type: functional, tissue-based; how it was run: as §2
Homo sapiens [13] = species on record: Homo sapiens; assay: Inhibitory activity of the compound against leukotriene (LT) B4 production in human neutrophils; type: functional; how it was run: as §3
Homo sapiens [14] = species on record: Homo sapiens; assay: Inhibitory activity of the compound against Thromboxane TXB2 production in human blood platelets; type: functional; how it was run: as §4

IC50 (Rattus norvegicus [1]) [µM] | IC50 (Rattus norvegicus [2]) [µM] | IC50 (Rattus norvegicus [3]) [µM] | SMILES | other results
0.17 | 0.11 | – | COC1=C(/C=C(\CCCCCc2cccnc2)C(=O)O)C(=O)C(C)=C(C)C1=O | –
1.4 | 0.09 | > 100 | COC1=C(C)C(=O)C(/C=C(\CCCCc2cccnc2)C(=O)O)=C(C)C1=O | –
0.84 | 0.12 | – | CCOC1=C(C)C(=O)C(C)=C(/C=C(\CCCCCc2cccnc2)C(=O)O)C1=O | IC50 (Rattus norvegicus [4]): 100 µM
0.27 | < 0.1 | > 100 | CC1=C(/C=C(\CCCCCc2cccnc2)C(=O)O)C(=O)C(OCC2CCCCC2)=C(C)C1=O | –
1.8 | 0.89 | – | CCCCOC1=C(C)C(=O)C(C)=C(/C=C(\CCCc2cccnc2)C(=O)O)C1=O | –
3.2 | 0.48 | 100 | COC1=C(C)C(=O)C(/C=C(\CCCc2cccnc2)C(=O)O)=C(C)C1=O | –
– | – | – | CC(c1cc2ccccc2s1)N(O)C(N)=O (centres undefined) [ZILEUTON] | IC50 (Homo sapiens [5]): > 100 µM; IC50 (Homo sapiens [6]): 1.3 µM
1 | < 0.1 | – | CCCCOC1=C(C)C(=O)C(C)=C(/C=C(\CCCCCc2cccnc2)C(=O)O)C1=O | IC50 (Rattus norvegicus [7]): 100 µM
4.4 | 0.32 | – | CCOC1=C(C)C(=O)C(/C=C(\CCCCCc2cccnc2)C(=O)O)=C(C)C1=O | IC50 (Rattus norvegicus [7]): 100 µM
0.27 | < 0.1 | – | CCCCCCCOC1=C(C)C(=O)C(C)=C(/C=C(\CCCCCc2cccnc2)C(=O)O)C1=O | –
3.2 | 0.16 | – | CCCCCCCOC1=C(C)C(=O)C(/C=C(\CCCCCc2cccnc2)C(=O)O)=C(C)C1=O | IC50 (Rattus norvegicus [7]): > 100 µM
4.9 | 0.4 | – | COc1c(C)c(O)c(/C=C(\CCCCCc2cccnc2)C(=O)O)c(C)c1O | IC50 (Homo sapiens [8]): > 100 µM; IC50 (Homo sapiens [9]): 1.9 µM; IC50 (Rattus norvegicus [10]): 4900 µM; IC50 [11]: 1.9 µM; IC50 [12]: 3 µM
0.82 | 0.07 | – | COC1=C(C)C(=O)C(/C=C(\CCCCCc2cccnc2)C(=O)O)=C(C)C1=O | IC50 (Homo sapiens [8]): 5.8 µM; IC50 (Homo sapiens [9]): 0.9 µM; IC50 (Rattus norvegicus [10]): 820 µM; IC50 [11]: 0.39 µM; IC50 [12]: 3.2 µM
– | – | – | O=C(O)/C=C/c1ccc(Cn2ccnc2)cc1 [OZAGREL] | IC50 (Homo sapiens [13]): > 100 µM; IC50 (Homo sapiens [14]): 1.9 µM; IC50 (Homo sapiens [5]): < 0.1 µM; IC50 (Homo sapiens [6]): > 100 µM
> 3 | 1.5 | > 100 | COc1c(C)c(O)c(C)c(/C=C(\CCCCCc2cccnc2)C(=O)O)c1O | –
0.59 | 0.12 | 100 | COC1=C(C)C(=O)C(/C=C(\CCCCCCc2cccnc2)C(=O)O)=C(C)C1=O | –
11.7 | 0.41 | > 100 | COC1=C(OC)C(=O)C(/C=C(\CCCCCc2cccnc2)C(=O)O)=C(C)C1=O | –
0.18 | < 0.1 | – | COC1=C(C)C(=O)C(C)=C(/C=C(\CCCCCCc2cccnc2)C(=O)O)C1=O | IC50 (Rattus norvegicus [7]): 100 µM
0.54 | 0.18 | – | COC1=C(C)C(=O)C(C)=C(/C=C(\CCCCCc2cccnc2)C(=O)O)C1=O | IC50 (Rattus norvegicus [4]): > 100 µM
0.22 | 0.42 | – | COC1=C(/C=C(\CCCCCCc2cccnc2)C(=O)O)C(=O)C(C)=C(C)C1=O | –
2.1 | 0.14 | > 100 | COc1c(O)c(C)c(C)c(O)c1/C=C(\CCCCCc1cccnc1)C(=O)O | –
0.75 | 0.5 | – | COC1=C(/C=C(\CCCCCc2cccnc2)C(=O)O)C(=O)C(C)=CC1=O | –

Source: ChEMBL document CHEMBL1129263, “Structure-activity relationships of (E)-3-(1,4-benzoquinonyl)-2-[(3-pyridyl)-alkyl]-2-propenoic acid derivatives that inhibit both 5-lipoxygenase and thromboxane A2 synthetase” (J Med Chem, 1996)
